From ChEMBL document CHEMBL1143659, “Discovery of a rhodanine class of compounds as inhibitors of Plasmodium falciparum enoyl-acyl carrier protein reductase” (J Med Chem, 2007)
In brackets after ≈: the same amount, converted by molar mass. Activity calls are given as the source filed them. The rule behind the calls is not given here.

Key:
[1] = target: T1, Enoyl-acyl-carrier protein reductase (Plasmodium falciparum) (UniProt Q965D5); experiment: (§1) Inhibition of Plasmodium falciparum recombinant enoyl ACP reductase expressed in BL21 (DE3) cells; format: biochemical
T1 sequence (whole entry): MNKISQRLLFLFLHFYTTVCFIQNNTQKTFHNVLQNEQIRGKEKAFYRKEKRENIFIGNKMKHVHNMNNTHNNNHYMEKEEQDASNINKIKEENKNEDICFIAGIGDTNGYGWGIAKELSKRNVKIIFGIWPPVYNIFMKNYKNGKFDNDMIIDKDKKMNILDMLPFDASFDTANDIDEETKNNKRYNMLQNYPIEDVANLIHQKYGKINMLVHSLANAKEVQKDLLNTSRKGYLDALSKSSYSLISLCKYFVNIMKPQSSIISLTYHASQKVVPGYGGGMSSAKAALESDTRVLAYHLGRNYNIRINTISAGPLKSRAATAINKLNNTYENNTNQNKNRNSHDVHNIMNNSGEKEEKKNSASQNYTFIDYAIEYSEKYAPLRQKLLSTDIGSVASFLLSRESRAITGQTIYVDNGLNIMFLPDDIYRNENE
Summary of the method: (§2)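 His-tagged enzyme from E. coli, Ni-NTA purified. Assay at 25 °C in 150 mM Tris-NaCl pH 7.5, 200 µM crotonoyl-CoA, 100 µM NADH, 200 nM enzyme, 1% DMSO; NADH oxidation followed as A340 decrease. Percent inhibition from residual activity across serial inhibitor dilutions; IC50 by nonlinear regression vs log concentration; mean of three sets.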

[2] = target: T2, Enoyl-acyl-carrier protein reductase (Plasmodium falciparum, UniProt Q965D5); experiment: as §1; format: biochemical; summary of the method: as §2
T2 sequence (Q965D5 whole entry): T1 sequence (whole entry)

[3] = target: T2, Enoyl-acyl-carrier protein reductase; experiment: Inhibition of Plasmodium falciparum recombinant enoyl ACP reductase expressed in BL21 (DE3) cells with respect to NADH; format: cell-based
Summary of the method: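 Ki via Dixon plot (x-intercept). NADH fixed at 50 and 100 µM, crotonoyl-CoA 200 µM, 200 nM enzyme; inhibitor varied from 1 nM up to its IC50. A340 NADH-consumption assay at 25 °C, pH 7.5; mean of three sets.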

[4] = target: T2, Enoyl-acyl-carrier protein reductase; experiment: Inhibition of Plasmodium falciparum recombinant enoyl ACP reductase expressed in BL21 (DE3) cells with respect to crotonyl CoA; format: cell-based
Summary of the method: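 Ki via Dixon plot (x-intercept). Crotonoyl-CoA fixed at 100 and 200 µM, NADH 100 µM; inhibitor varied from 1 nM up to its IC50. Spectrophotometric NADH oxidation at 340 nm, 25 °C, Tris-NaCl pH 7.5; mean of three sets.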

Plasmodium falciparum = experiment: Growth inhibition of chloroquine-sensitive Plasmodium falciparum FCK2 in human erythrocytes after 96 hrs; format: functional, organism-based; conditions: FCK2, 96 h
Summary of the method: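 Synchronized early-trophozoite cultures (1-2% parasitemia, 2% hematocrit) in RPMI 1640 with 10% human serum, 0.225% bicarbonate, gentamycin; inhibitor in Me2SO (final ≤0.05%), added up to fourth day. Parasitemia scored by Giemsa-stained microscopy at 48 and 96 h against solvent control. IC50 by nonlinear regression of relative percent parasitemia vs log concentration; three independent experiments.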

| Structure (SMILES) | IC50 [2] [µM] | other results |
| --- | --- | --- |
| COC(=O)CCCCCN1C(=O)/C(=C/c2cc(OC)c(OC)c(OC)c2)SC1=S | – | Activity [1]: inactive |
| O=C(NCCN1CCCc2ccccc21)c1cc(-c2ccc(Cl)s2)nc2ccccc12 | 60 | – |
| O=C(O)CCCN1C(=O)/C(=C/c2cn(-c3ccccc3)nc2-c2ccc(Cl)cc2)SC1=S | 50 | – |
| O=C1/C(=C/c2ccc(Cl)cc2Cl)SC(=S)N1c1ccc(O)cc1 | 25 | – |
| CN1C(=O)/C(=C/c2ccc(-c3ccc(Cl)c(Cl)c3)o2)SC1=S | > 100 | – |
| O=C1/C(=C/c2ccc(O)c(O)c2)SC(=S)N1c1ccccc1 | 0.035 | IC50 (Plasmodium falciparum): 0.75 µM; MIC (Plasmodium falciparum): 2.5 µM (≈ 0.824 µg/mL); Ki [3]: 0.032 µM; Ki [4]: 0.0042 µM |
| CCOc1ccc(N2C(=O)/C(=C/c3cccc4ccccc34)SC2=S)cc1 | – | Activity [1]: inactive |
| O=C(NC1CCCc2ccccc21)c1cc(Sc2cccc(Cl)c2)nc2ccccc12 (stereo not drawn) | 50 | – |
| COc1ccc(N2C(=O)/C(=C/c3c4ccccc4cc4ccccc34)SC2=S)cc1 | > 50 | – |
| CCc1ccc(/C=C2\SC(=S)N(CCCCCC(=O)OC)C2=O)cc1 | > 100 | – |
| Cc1ccc(-c2ccc(/C=C3\SC(=S)N(C)C3=O)o2)cc1Cl | 0.87 | – |
| COc1ccc(/C=C2\SC(=S)N(c3ccc(OC)cc3)C2=O)cc1 | > 100 | – |
| O=C(Nc1cc(Cl)ccc1O)c1cc(-c2ccc(Cl)cc2)on1 | 75 | – |
| O=C1NC(=S)S/C1=C\c1ccc(-c2ccccc2Cl)o1 | 35 | – |
| CN(C)CCOC(=O)CCCCCN1C(=O)/C(=C/c2ccccc2)SC1=S | > 100 | – |
| O=C1NC(=S)S/C1=C\c1ccc(-c2cc(Cl)cc(Cl)c2)o1 | 6.1 | Ki [3]: 5.5 µM; Ki [4]: 4.1 µM |
| O=C1/C(=C/c2ccco2)SC(=S)N1c1cccc(F)c1 | > 100 | – |
| O=C1c2c(Cl)c(Cl)c(Cl)c(Cl)c2C(=O)N1c1ccc2[nH]c(/C=C/c3ccc(Cl)cc3)nc2c1 | 70 | – |

| Structure (SMILES) | IC50 [2] [µM] | other results |
| --- | --- | --- |
| O=C1NC(=S)S/C1=C\c1ccc(-c2cccc(Cl)c2Cl)o1 | 0.87 | Ki [3]: 0.56 µM; Ki [4]: 0.48 µM |
| O=C1NC(=S)S/C1=C\c1ccc(-c2cccc(Cl)c2)o1 | 1.7 | Ki [3]: 1.05 µM; Ki [4]: 0.88 µM |
| Oc1cc(Cl)ccc1Oc1ccc(Cl)cc1Cl [TRICLOSAN] | 0.066 | Ki [4]: 0.66 µM |
| COc1ccc(/C=C2\SC(=S)N(c3ccc(O)cc3)C2=O)cc1 | 10 | Ki [3]: 9.1 µM; Ki [4]: 8.7 µM |
| CN1C(=O)/C(=C/c2ccc(-c3cc(Cl)cc(Cl)c3)o2)SC1=S | 0.87 | – |
| CCN(CC)c1ccc(N2C(=O)/C(=C/c3ccc(OC)cc3)SC2=S)cc1 | > 100 | – |
| O=C1/C(=C/c2ccc(-c3ccc(Cl)cc3)o2)SC(=S)N1c1cccc(Cl)c1 | > 100 | – |
| CN1C(=O)/C(=C/c2ccc(-c3ccc(Cl)cc3Cl)o2)SC1=S | 0.87 | Activity [1]: inactive |
| CCN1C(=O)/C(=C/c2cc(Cl)c(O)c(Cl)c2)SC1=S | > 100 | – |
| O=C(O)c1cccc(-c2ccc(/C=C3\SC(=S)N(c4cccc(C(F)(F)F)c4)C3=O)o2)c1 | 20 | – |
| Cc1ccc(-c2ccc(/C=C3\SC(=S)NC3=O)o2)cc1Cl | 28.5 | – |
| COc1ccc(N2C(=O)/C(=C/c3ccccc3)SC2=S)cc1 | > 100 | – |
| CCCCOc1ccc(/C=C2\SC(=S)N(CCCCCC(=O)OC)C2=O)cc1 | – | Activity [1]: inactive |
| CN1C(=O)/C(=C/c2ccc(-c3cccc(Cl)c3)o2)SC1=S | 30.2 | – |
| COc1ccc(Cl)cc1NC(=O)c1cc(-c2ccc(Cl)s2)nc2ccccc12 | 60 | – |
| CC(C)(C)c1ccc(CS[n+]2cc3ccccc3c(=O)n2Nc2ccc(Cl)nn2)cc1 | 50 | – |
| COC(=O)CCCCCN1C(=O)/C(=C/c2ccc(Cl)cc2)SC1=S | > 100 | – |

Continued, in another order:

| IC50 [2] [µM] | Structure (SMILES) | other results |
| --- | --- | --- |
| 100 | O=C(O)CCCCCN1C(=O)/C(=C/c2c[nH]c3ccccc23)SC1=S | – |
| 0.87 | COc1cc(/C=C2\SC(=S)N(c3ccc(O)cc3)C2=O)ccc1O | – |
| 0.98 | O=C1NC(=S)S/C1=C\c1ccc(-c2ccc(Cl)c(Cl)c2)o1 | Ki [3]: 0.63 µM; Ki [4]: 0.51 µM |
| > 100 | CC(C)c1ccc(/C=C2\SC(=S)N(CCCCCC(=O)O)C2=O)cc1 | – |
| 52 | Clc1ccc(CNc2nc(SCc3ccc(Cl)cc3)nc3ccccc23)cc1 | – |
| > 100 | CN(C)CCOC(=O)CCN1C(=O)/C(=C/c2ccc(Cl)cc2Cl)SC1=S | – |
| > 100 | O=C1/C(=C/c2cccc(O)c2)SC(=S)N1c1ccccc1 | – |
| > 100 | CCCCCOc1ccc(/C=C2\SC(=S)N(CCCCCC(=O)O)C2=O)cc1OC | – |
| > 100 | Cc1cc(/C=C2\SC(=S)N(CCCCCC(=O)O)C2=O)ccc1OCc1ccccc1 | – |
| 0.87 | CN(C)c1ccc(/C=C2\SC(=S)N(c3ccc(O)cc3)C2=O)cc1 | – |
| > 100 | COc1ccc(N2C(=O)/C(=C/c3ccc(N(C)C)cc3)SC2=S)cc1 | – |
| > 100 | O=C1/C(=C/c2ccc(-c3cccc(Cl)c3)o2)SC(=S)N1c1cccc(Cl)c1 | – |
| > 100 | COc1ccc(N2C(=O)/C(=C/c3ccc(C(C)C)cc3)SC2=S)cc1 | – |
| 6 | O=C1NC(=S)S/C1=C\c1ccc(-c2cc(Cl)ccc2Cl)o1 | Ki [3]: 2.5 µM; Ki [4]: 2 µM |
| > 100 | COC(=O)CCCCCN1C(=O)/C(=C/c2cccc(O)c2)SC1=S | – |
| 55 | COc1ccc(-c2cc(C(=O)Nc3cc(Cl)ccc3O)no2)cc1 | – |
| 6.5 | COc1cc(/C=C2\SC(=S)N(CCCCCC(=O)O)C2=O)ccc1OCc1ccc(Cl)cc1 | Ki [3]: 5.4 µM; Ki [4]: 5.1 µM |
| 1.5 | COc1ccc(N2C(=O)/C(=C/c3ccc(C=O)cc3)SC2=S)cc1 | Ki [3]: 14.4 µM; Ki [4]: 13.2 µM |
| > 100 | CCN1C(=O)/C(=C/c2ccc(N(CC)CC)cc2O)SC1=S | – |
| 90 | CCc1nnc(NS(=O)(=O)c2ccc(N3C(=O)c4c(Cl)c(Cl)c(Cl)c(Cl)c4C3=O)cc2)s1 | – |
| 7 | CCCCCCOc1ccc(/C=C2\SC(=S)N(CCCCCC(=O)O)C2=O)cc1OC | Ki [3]: 7.3 µM; Ki [4]: 6.6 µM |
| > 100 | O=C1/C(=C/c2cccc(O)c2)SC(=S)N1c1ccc(F)cc1 | – |
| 45 | CCCOc1ccc(/C=C2\SC(=S)N(CCCCCC(=O)O)C2=O)cc1OC | – |
| 0.87 | COc1ccc(N2C(=O)/C(=C/c3ccc(OC)c4ccccc34)SC2=S)cc1 | – |
